Reference: publication PMC3481556 (Journal of Natural Products, 2012)

Columns and labels:
[1] = system: blood stage; assay: Blood stage assays; type: cell-based; details: Plasmodium berghei, read-out: IC50 in blood stage assays
[2] = system: Bacillus subtilis 3610; assay: Antibiotic assay; type: cell-based; details: concentrations as high as 50 μg/mL
[3] = system: liver-stage Plasmodium berghei; assay: Liver-stage P. berghei assay; type: cell-based, Plasmodium berghei ANKA
How it was run: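 Luciferase-expressing P. berghei ANKA sporozoites came from dissected infected Anopheles stephensi mosquitoes. 4000 sporozoites infected 15 000 HepG2 cells per well with test compound in triplicate, 0 to 50 μg/mL, final DMSO 1%. After 2 days at 37 °C, relative parasite load was read by Bright-Glo luminescence. Standard inhibition dose–response fit gave IC50, mean of two independent experiments.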

[4] = system: HepG2 human hepatoma cells; assay: Cytotoxic assay, HepG2 cell viability; type: cell-based; details: concentrations as high as 50 μg/mL
How it was run: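 HepG2 cells kept in DMEM with 10% FBS and 1% antibiotic–antimycotic at 37 °C, 5% CO2. Test compound in DMSO added in triplicate to 15 000 cells per well, 0 to 50 μg/mL, final DMSO 1%. Incubated 2 days at 37 °C, then viability read by CellTiter-Glo luminescence. Standard inhibition dose–response fit gave IC50, averaged from two independent experiments.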

| Structure (SMILES) | IC50 [1] | activity against B. subtilis (in words) [2] | activity against liver-stage Plasmodium berghei (in words) [3] | cytotoxicity against HepG2 cells (in words) [4] |
| --- | --- | --- | --- | --- |
| O=C1C(O)=C([C@H]2CC[C@H](c3ccc(Cl)cc3)CC2)C(=O)c2ccccc21 [Atovaquone] | 0.3 nM | – | – | – |
| COc1cccc2c1C(=O)c1ccc3cc(C)cc(O)c3c1C2=O [Compound 5, X-14881 E] | – | showed antibiotic activity | showed antibiotic activity | moderate cytotoxicity |
| COc1cccc2c1C(=O)c1ccc3c(c1C2=O)C(=O)C[C@](C)(O)C3 [Compound 4, 6-deoxy-8-O-methylrabelomycin] | – | showed antibiotic activity | showed antibiotic activity | – |
